Test results reported in paper PMC2993511 (Biochemical pharmacology, 2010).
Entries after “also recorded” stand apart in the source; their conditions may differ.

Legend:
Naïve CHO cells = test: [35S]GTPγS binding in naïve CHO cells; format: biochemical, Chinese hamster; conditions: not transfected with MOR or DOR, data not shown
Method in brief: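 Untransfected CHO cell membranes, a receptor-free control. Tested with 0.1 nM [35S]GTPγS and 3 μM GDP in HEPES pH 7.4 buffer at 30°C. Extract and DAMGO were added. Nonspecific binding was subtracted using 10 μM unlabeled GTPγS. Read-out was filtration plus scintillation counting.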

DOR [1] = target: T1, DOR (Homo sapiens, UniProt P41143); test: Receptor binding assay, displacement of [3H]deltorphin
MOR [2] = target: T2, MOR (Homo sapiens, UniProt P35372); test: Receptor binding assay, displacement of [3H]DAMGO
MOR [3] = target: T2, MOR; test: [35S]GTPγS binding assay, CHO-MOR membranes; format: biochemical
Method in brief: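 Human MOR stably expressed in CHO cells (G418 selection); membranes homogenised on ice and spun at 20,000 g. 20 μg protein incubated with 0.1 nM [35S]GTPγS, 3 μM GDP, Mg2+ and Na+ in HEPES pH 7.4, 1 hr, 30°C. DAMGO was the positive control. Nonspecific binding was taken with 10 μM unlabeled GTPγS. Filter-bound radioactivity was counted and expressed as percent stimulation above basal.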

DOR [4] = target: T1, DOR; test: [35S]GTPγS binding assay, CHO-DOR membranes; format: biochemical

T1 sequence (P41143 whole entry): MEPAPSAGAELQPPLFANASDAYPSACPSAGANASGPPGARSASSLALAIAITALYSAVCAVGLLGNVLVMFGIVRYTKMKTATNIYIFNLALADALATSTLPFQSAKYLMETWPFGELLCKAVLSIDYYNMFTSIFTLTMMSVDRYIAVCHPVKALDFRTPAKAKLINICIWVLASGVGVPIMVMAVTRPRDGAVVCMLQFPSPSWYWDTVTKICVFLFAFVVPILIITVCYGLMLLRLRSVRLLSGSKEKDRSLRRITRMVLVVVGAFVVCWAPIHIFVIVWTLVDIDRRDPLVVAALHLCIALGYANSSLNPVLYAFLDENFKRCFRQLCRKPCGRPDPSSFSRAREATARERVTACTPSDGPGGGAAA
T2 sequence (P35372 whole entry): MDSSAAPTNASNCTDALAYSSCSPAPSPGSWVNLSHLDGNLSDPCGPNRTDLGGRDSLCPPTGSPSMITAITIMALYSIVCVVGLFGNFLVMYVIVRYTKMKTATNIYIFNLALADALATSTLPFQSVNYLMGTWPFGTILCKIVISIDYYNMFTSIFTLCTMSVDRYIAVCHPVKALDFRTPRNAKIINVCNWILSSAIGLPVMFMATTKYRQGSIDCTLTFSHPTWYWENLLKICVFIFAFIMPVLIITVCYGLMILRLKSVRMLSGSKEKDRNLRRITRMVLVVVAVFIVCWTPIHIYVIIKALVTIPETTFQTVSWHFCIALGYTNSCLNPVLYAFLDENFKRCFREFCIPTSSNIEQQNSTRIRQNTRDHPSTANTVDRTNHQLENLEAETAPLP

C=CCN1C[C@H](C)N([C@H](c2ccc(C(=O)N(CC)CC)cc2)c2cccc(OC)c2)C[C@H]1C [SNC-80]
stimulation of [35S]GTPγS binding in naïve CHO cells (Naïve CHO cells): not stimulated

O=c1cc(-c2ccc(O)cc2)oc2cc(O)cc(O)c12 [apigenin]
IC50 (DOR [1]): > 50 µM | IC50 (MOR [2]): 35.8 ± 7.81 µM | Ki (MOR [2]): 16.2 ± 3.16 µM

COc1ccc(-c2oc3cc(OC)c(OC)c(O)c3c(=O)c2OC)cc1O [casticin]
IC50 (DOR [1]): 2.05 ± 0.631 µM | Ki (DOR [1]): 1.29 ± 0.44 µM | IC50 (MOR [2]): 2.84 ± 0.707 µM | Ki (MOR [2]): 1.14 ± 0.167 µM | activation of MOR (MOR [3]): did not activate | EC50 (DOR [4]): 15.3 ± 6.32 µM | Emax (DOR [4]; read-out: DOR Emax, stimulation of [35S]GTPγS binding): 74.6 ± 18.2%

COc1c(-c2ccc(O)cc2)oc2cc(O)cc(O)c2c1=O [isokaempferide]
IC50 (DOR [1]): 22.8 ± 14 µM | Ki (DOR [1]): 12.9 ± 7.92 µM | affinity for MOR (MOR [2]): no significant affinity

O=c1cc(-c2ccc(O)c(O)c2)oc2cc(O)cc(O)c12 [luteolin]
IC50 (DOR [1]): 16.8 ± 4.87 µM | Ki (DOR [1]): 9.53 ± 2.73 µM | IC50 (MOR [2]): 43.3 ± 13.2 µM | Ki (MOR [2]): 13.4 ± 4.06 µM

N,N-diallyl-Tyr-Aib-Aib-Phe-Leu-OH [ICI 174,864, reference compound]
effect on casticin stimulated [35S]GTPγS binding (DOR [4]; casticin 10 and 50 μM, ICI 174,864 10 μM): inhibited; also recorded: blocked

[D-Ala^2,N-MePhe^4-Glyol^5]enkephalin [DAMGO]
stimulation of [35S]GTPγS binding in naïve CHO cells (Naïve CHO cells): not stimulated
